How the values were obtained:
Format in all cases: functional
[1] = test system: A549; test: Growth inhibition of human A549 cells after 48 hrs by SRB assay; details: A549, 48 h
Method in brief: (§1)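 Cells grown in DMEM with 10% FBS, 5% CO2, 37 0C; seeded at densities set by doubling time, incubated 24 hrs, then exposed continuously 48 hrs to 0.01, 0.1, 1, 10, 100 µM; DMSO-treated cells as negative control. Fixed with cold 10% TCA (4 0C, 1 hr), stained 0.057% SRB 30 min, dye dissolved in 10 mM Tris, OD 510 nm; GI50 from [(Ti-Tz)/(C-Tz)]x100 = 50.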

[2] = test system: HeLa; test: Growth inhibition of human HeLa cells after 48 hrs by SRB assay; method in brief: as §1
[3] = Growth inhibition of human PANC1 cells after 48 hrs by SRB assay; details: PANC-1, 48 h; method in brief: as §1
[4] = test system: MDA-MB-231; test: Growth inhibition of human MDA-MB-231 cells after 48 hrs by SRB assay; details: MDA-MB-231, 48 h; method in brief: as §1

Compound | GI50 [1] [nM] | GI50 [2] [nM] | GI50 [4] [nM] | GI50 [3] [nM]
Cc1ccn2c(CN3CCCCC3)c(-c3ccccc3)nc2n1 | 4040 | 1710 | 30 | 20
Oc1ccc(-c2nc3ncccn3c2CN2CCCCC2)cc1 | 6890 | 4030 | 7230 | 200
Cc1ccn2c(CN3CCCC3)c(-c3ccc(O)cc3)nc2n1 | 2480 | 4760 | 1200 | 7280
c1ccc(-c2nc3ncccn3c2CN2CCCCC2)cc1 | 260 | 2280 | 30 | 1310
CN(Cc1c(-c2ccccc2)nc2ncccn12)c1ccccc1 | 5190 | 3120 | 320 | 5760
Cc1ccc(S(=O)(=O)N2CCN(Cc3c(-c4ccccc4)nc4ncccn34)CC2)cc1 | – | 4500 | 12900 | 110
c1ccc(-c2nc3ncccn3c2CN2CCN(Cc3c(-c4ccccc4)nc4ncccn34)CC2)cc1 | – | 3240 | 270 | 140
Cc1ccc(-c2nc3ncccn3c2CN2CCN(Cc3c(-c4ccc(C)cc4)nc4ncccn34)CC2)cc1 | – | 2800 | 2300 | 380
Clc1ccc(-c2nc3ncccn3c2CN2CCN(Cc3c(-c4ccc(Cl)cc4)nc4ncccn34)CC2)cc1 | – | 25600 | 4700 | 240
CC(C)(C)c1nc2ncccn2c1CN1CCN(Cc2c(C(C)(C)C)nc3ncccn23)CC1 | – | 2400 | 1100 | 3900
Cc1ccn2c(CN3CCN(Cc4c(-c5ccccc5)nc5nc(C)ccn45)CC3)c(-c3ccccc3)nc2n1 | – | 12700 | 15900 | 600
Cc1ccn2c(CN3CCN(Cc4c(C(C)(C)C)nc5nc(C)ccn45)CC3)c(C(C)(C)C)nc2n1 | – | 14500 | 25700 | 1400
c1ccc2cc(-c3nc4ncccn4c3CN3CCN(Cc4c(-c5ccc6ccccc6c5)nc5ncccn45)CC3)ccc2c1 | – | 12600 | 31600 | 79400
Clc1ccc(-c2nc3ncccn3c2CN2CCN(Cc3c(-c4ccc(Cl)cc4Cl)nc4ncccn34)CC2)c(Cl)c1 | – | 2720 | 210 | 27700
COc1cc(OC)n2c(CN3CCN(Cc4c(-c5ccccc5)nc5nc(OC)cc(OC)n45)CC3)c(-c3ccccc3)nc2n1 | – | 9320 | 120 | 510

More lines, in order of falling GI50 [2], values ahead:

GI50 [1] [nM] | GI50 [2] [nM] | GI50 [4] [nM] | Compound | GI50 [3] [nM]
210 | 1670 | 1410 | c1ccc(-c2nc3ncccn3c2CN2CCOCC2)cc1 | 770
– | 930 | < 10 | CN1CCN(Cc2c(-c3ccccc3)nc3ncccn23)CC1 | 350
– | 930 | 7100 | c1csc(-c2nc3ncccn3c2CN2CCN(Cc3c(-c4cccs4)nc4ncccn34)CC2)c1 | 3700
– | 890 | 1000 | Brc1ccc(-c2nc3ncccn3c2CN2CCN(Cc3c(-c4ccc(Br)cc4)nc4ncccn34)CC2)cc1 | 60
1090 | 850 | 1430 | Cc1ccn2c(CN3CCOCC3)c(-c3ccccc3)nc2n1 | 1830
– | 720 | 26700 | c1ccc(-c2nc3ncccn3c2CN2CCNCC2)cc1 | 9400
– | 480 | < 10 | Cc1ccccc1-c1nc2ncccn2c1CN1CCN(Cc2c(-c3ccccc3C)nc3ncccn23)CC1 | 120
7390 | 450 | 350 | Cc1ccn2c(CN3CCCCC3)c(C(C)(C)C)nc2n1 | 960
180 | 240 | 200 | c1csc(-c2nc3ncccn3c2CN2CCCC2)c1 | 680
4150 | 180 | 4830 | Cc1ccn2c(CN3CCCC3)c(-c3ccccc3)nc2n1 | 150
2570 | 160 | 320 | Cc1ccn2c(CN3CCOCC3)c(-c3ccc(Cl)cc3)nc2n1 | 1170
50 | 70 | 70 | c1ccc(-c2nc3ncccn3c2CN2CCCC2)cc1 | 60
< 10 | 31 | 10 | COc1cccc2c1C(=O)c1c(O)c3c(c(O)c1C2=O)C[C@@](O)(C(=O)CO)C[C@@H]3O[C@H]1C[C@H](N)[C@H](O)[C@H](C)O1 [DOXORUBICIN] | 10
330 | 30 | 1490 | CC(C)(C)c1nc2ncccn2c1CN1CCCCC1 | 4510
